Converted amounts (≈) assume the structure as drawn. The source made the active and inactive calls. The calls are words filed in the database; no cut-off is given here.
Assays:
[1] = Aqueous solubility of the compound in FASSIF; assay type: physicochemical
How it was run: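 Solubility from crystalline solid in Fasted Simulated Intestinal Fluid (FASSIF), µg/mL.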

Mus musculus [2] = assay: In vivo inhibition of AKT phosphorylation at Ser473 in nude mouse xenografted with PTEN-deficient human PC3 cells at 100 mg/kg, po administered as single dose measured after 30 mins to 8 hrs; assay type: functional, organism-based
How it was run: (§1)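 Single oral dose (100 or 30 mg/kg) to nude mice carrying PTEN-deficient PC3 prostate xenografts; tumour AKT Ser473 phosphorylation measured at 30 min, 2 h and 8 h, with free plasma concentration determined at same time points.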

[3] = Volume of distribution at steady state in mouse blood at 5 umol/kg, iv or 30 umol/kg, po; assay type: ADME, organism-based; conditions: read-out: Vdss
[4] = target: Choline/ethanolamine kinase (Homo sapiens, UniProt Q9Y259); assay: Inhibition of human CHKbeta (1 to 395 residues) by ADP Glo HTS assay
How it was run: (§2)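 Lipid kinase selectivity assessed in a 15-kinase panel (Dundee University lipid kinase panel), IC50 determined.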

[5] = AUC in mouse at 30 umol/kg, po; assay type: ADME; conditions: in vivo
[6] = target: Phosphatidylinositol 3-kinase regulatory subunit alpha (Homo sapiens, UniProt P27986); assay: Inhibition of human PI3K p85alpha (1 to 724 residues) by ADP Glo HTS assay; how it was run: as §2
PC-3 [7] = assay: Antitumor activity against PTEN-deficient human PC3 cells xenografted in nude mouse assessed as tumor growth inhibition at 50 mg/kg, po bid relative to control; assay type: functional; conditions: PC-3, po, read-out: TGI
How it was run: (§3)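 Nude mice bearing PTEN-deficient PC3 prostate tumour xenografts; compound given orally twice daily (b.i.d.) at 100 or 50 mg/kg over chronic dosing; tumour growth inhibition versus control determined at end of study.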

[8] = Solubility of the compound in aqueous buffer at pH 6.5; assay type: physicochemical
How it was run: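 Solubility from crystalline solid in aqueous buffer, pH 6.5, µg/mL.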

[9] = Lipophilicity, log D of the compound at pH 7.4; conditions: buffer
[10] = target: MAP kinase-interacting serine/threonine-protein kinase 1 (Homo sapiens) (UniProt Q9BUB5); assay: Inhibition of human MNK1 (2 to 424 residues) at 1 uM after 5 mins in presence of [33P]ATP by filter binding assay relative to control
Sphingosine kinase 1 = Sphingosine kinase 1 (Homo sapiens, UniProt Q9NYA1); assay: Inhibition of human SphK1 (1 to 384 residues) by ATP-Glo HTS assay; how it was run: as §2
Cytochrome P450 2C9 = Cytochrome P450 2C9 (Homo sapiens, UniProt P11712); assay: Inhibition of CYP2C9 (unknown origin); assay type: ADME
[11] = Oral bioavailability in mouse blood at 30 umol/kg; assay type: ADME, organism-based
[12] = Clearance in mouse blood at 5 umol/kg, iv or 30 umol/kg, po; assay type: ADME, organism-based
[13] = target: T1, Phosphatidylinositol 4,5-bisphosphate 3-kinase catalytic subunit gamma isoform (Homo sapiens, UniProt P48736); assay: Inhibition of recombinant human PI3Kgamma using PIP2 as substrate preincubated for 20 mins followed by substrate addition measured after 80 mins in presence of ATP by Kinase Glo luminescence assay
How it was run: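 Enzyme IC50 against PI3Kγ, single determination (n=1).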

[14] = Fraction unbound in dog plasma; assay type: ADME, cell-free, Canis lupus familiaris
How it was run: (§4)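 Plasma protein binding in mouse, dog or human plasma, reported as fraction unbound (%).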

Cytochrome P450 1A2 = Cytochrome P450 1A2 (Homo sapiens, UniProt P05177); assay: Inhibition of CYP1A2 (unknown origin); assay type: ADME
[15] = target: Phosphatidylinositol 4,5-bisphosphate 3-kinase catalytic subunit gamma isoform (Mus musculus, UniProt Q9JHG7); assay: Inhibition of PI3Kgamma in mouse RAW264 cells assessed as decrease in AKT phosphorylation at Ser473; assay type: cell-based
How it was run: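 Mouse monocytic RAW264 cells; inhibition of AKT Ser473 phosphorylation measured; single determination (n=1).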

[16] = target: Diacylglycerol kinase beta (Homo sapiens, UniProt Q9Y6T7); assay: Inhibition of human DGKbeta (1 to 804 residues) by ADP Glo HTS assay; how it was run: as §2
Cytochrome P450 2D6 = Cytochrome P450 2D6 (Homo sapiens, UniProt P10635); assay: Inhibition of CYP2D6 (unknown origin); assay type: ADME
[17] = target: Phosphatidylinositol 4,5-bisphosphate 3-kinase catalytic subunit alpha isoform (Homo sapiens, UniProt P42336); assay: Inhibition of recombinant human PI3Kalpha using PIP2 as substrate preincubated for 20 mins followed by substrate addition measured after 80 mins in presence of ATP by Kinase Glo luminescence assay
[18] = target: Serine/threonine-protein kinase mTOR (Homo sapiens, UniProt P42345); assay: Inhibition of mTOR (unknown origin)
[19] = target: MAP/microtubule affinity-regulating kinase 4 (Homo sapiens) (UniProt Q96L34); assay: Inhibition of human MARK4 (2 to 752 residues) at 1 uM after 5 mins in presence of [33P]ATP by filter binding assay relative to control
[20] = target: T2, Phosphatidylinositol 4,5-bisphosphate 3-kinase catalytic subunit beta isoform (Homo sapiens, UniProt P42338); assay: Inhibition of recombinant human PI3Kbeta using PIP2 as substrate preincubated for 20 mins followed by substrate addition measured after 80 mins in presence of ATP by Kinase Glo luminescence assay
[21] = Intrinsic clearance in human hepatocytes assessed per million cells; assay type: ADME, cell-based, Hepatocyte; conditions: read-out: CLH
[22] = target: Voltage-gated inwardly rectifying potassium channel KCNH2 (Homo sapiens, UniProt Q12809); assay: Inhibition of human ERG
[23] = target: Phosphatidylinositol 4,5-bisphosphate 3-kinase catalytic subunit alpha isoform (Homo sapiens, UniProt P42336, E545K); assay: Inhibition of human PI3Kalpha (2 to 1068 residues)/p85 (1 to 724 residues) E545K mutant by ADP Glo HTS assay; how it was run: as §2
[24] = target: Diacylglycerol kinase gamma (Homo sapiens, UniProt P49619); assay: Inhibition of human DGKgamma (1 to 752 residues) by ADP Glo HTS assay; how it was run: as §2
Sphingosine kinase 2 = Sphingosine kinase 2 (Homo sapiens, UniProt Q9NRA0); assay: Inhibition of human SPHK 2 (1 to 654 residues) by ADP Glo HTS assay; how it was run: as §2
[25] = Apparent permeability across apical to basolateral side in human Caco2 cells; conditions: Caco-2
[26] = target: T1, Phosphatidylinositol 4,5-bisphosphate 3-kinase catalytic subunit gamma isoform; assay: Inhibition of human PI3Kgamma (2 to 1102 residues) by ADP Glo HTS assay; how it was run: as §2
Mus musculus [27] = assay: In vivo inhibition of AKT phosphorylation at Ser473 in nude mouse xenografted with PTEN-deficient human PC3 cells at 30 mg/kg, po administered as single dose measured after 30 mins to 8 hrs; assay type: functional, organism-based; how it was run: as §1
Cytochrome P450 2C19 = Cytochrome P450 2C19 (Homo sapiens, UniProt P33261); assay: Inhibition of CYP2C19 (unknown origin); assay type: ADME
[28] = Clearance in dog blood at 4 umol/kg, iv or 10 umol/kg, po; assay type: ADME, organism-based, Canis lupus familiaris
[29] = target: T2, Phosphatidylinositol 4,5-bisphosphate 3-kinase catalytic subunit beta isoform; assay: Inhibition of PI3Kbeta in PTEN-deficient human MDA-MB-468 cells assessed as decrease in AKT phosphorylation at Ser473 measured after 2 hrs
PC-3 [30] = assay: Antitumor activity against PTEN-deficient human PC3 cells xenografted in nude mouse assessed as tumor growth inhibition at 100 mg/kg, po bid relative to control; assay type: functional; conditions: PC-3, po, read-out: TGI; how it was run: as §3
[31] = Fraction unbound in human plasma; assay type: ADME, cell-free; how it was run: as §4

T1 sequence (P48736 whole entry, canonical isoform): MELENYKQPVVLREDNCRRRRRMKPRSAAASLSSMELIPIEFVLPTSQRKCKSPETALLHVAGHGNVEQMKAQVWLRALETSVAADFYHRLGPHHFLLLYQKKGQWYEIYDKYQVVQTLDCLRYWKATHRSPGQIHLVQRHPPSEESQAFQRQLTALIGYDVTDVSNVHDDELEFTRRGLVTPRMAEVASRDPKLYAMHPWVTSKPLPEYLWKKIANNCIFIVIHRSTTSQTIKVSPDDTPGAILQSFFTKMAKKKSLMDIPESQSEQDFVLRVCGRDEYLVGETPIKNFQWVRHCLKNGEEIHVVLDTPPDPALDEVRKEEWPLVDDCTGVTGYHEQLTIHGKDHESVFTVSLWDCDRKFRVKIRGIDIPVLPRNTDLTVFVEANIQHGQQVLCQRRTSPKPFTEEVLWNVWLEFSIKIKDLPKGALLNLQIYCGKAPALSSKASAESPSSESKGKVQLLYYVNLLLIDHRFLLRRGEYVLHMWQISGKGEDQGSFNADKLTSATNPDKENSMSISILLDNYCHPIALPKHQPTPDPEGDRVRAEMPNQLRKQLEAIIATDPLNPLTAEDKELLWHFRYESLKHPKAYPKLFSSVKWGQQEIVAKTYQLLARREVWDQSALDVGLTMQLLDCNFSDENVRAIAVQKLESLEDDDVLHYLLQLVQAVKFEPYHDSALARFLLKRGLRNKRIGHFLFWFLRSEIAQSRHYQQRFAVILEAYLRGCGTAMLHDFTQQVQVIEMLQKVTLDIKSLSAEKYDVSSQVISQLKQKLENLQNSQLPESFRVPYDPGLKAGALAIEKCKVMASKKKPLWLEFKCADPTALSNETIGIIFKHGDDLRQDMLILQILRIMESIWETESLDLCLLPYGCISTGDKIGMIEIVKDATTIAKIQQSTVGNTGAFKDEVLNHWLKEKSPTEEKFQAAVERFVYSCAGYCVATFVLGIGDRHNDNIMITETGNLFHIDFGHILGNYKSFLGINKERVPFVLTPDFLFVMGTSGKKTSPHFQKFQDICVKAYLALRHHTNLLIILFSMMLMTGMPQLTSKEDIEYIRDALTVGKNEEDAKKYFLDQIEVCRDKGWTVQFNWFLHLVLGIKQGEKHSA
T2 sequence (P42338 whole entry, canonical isoform): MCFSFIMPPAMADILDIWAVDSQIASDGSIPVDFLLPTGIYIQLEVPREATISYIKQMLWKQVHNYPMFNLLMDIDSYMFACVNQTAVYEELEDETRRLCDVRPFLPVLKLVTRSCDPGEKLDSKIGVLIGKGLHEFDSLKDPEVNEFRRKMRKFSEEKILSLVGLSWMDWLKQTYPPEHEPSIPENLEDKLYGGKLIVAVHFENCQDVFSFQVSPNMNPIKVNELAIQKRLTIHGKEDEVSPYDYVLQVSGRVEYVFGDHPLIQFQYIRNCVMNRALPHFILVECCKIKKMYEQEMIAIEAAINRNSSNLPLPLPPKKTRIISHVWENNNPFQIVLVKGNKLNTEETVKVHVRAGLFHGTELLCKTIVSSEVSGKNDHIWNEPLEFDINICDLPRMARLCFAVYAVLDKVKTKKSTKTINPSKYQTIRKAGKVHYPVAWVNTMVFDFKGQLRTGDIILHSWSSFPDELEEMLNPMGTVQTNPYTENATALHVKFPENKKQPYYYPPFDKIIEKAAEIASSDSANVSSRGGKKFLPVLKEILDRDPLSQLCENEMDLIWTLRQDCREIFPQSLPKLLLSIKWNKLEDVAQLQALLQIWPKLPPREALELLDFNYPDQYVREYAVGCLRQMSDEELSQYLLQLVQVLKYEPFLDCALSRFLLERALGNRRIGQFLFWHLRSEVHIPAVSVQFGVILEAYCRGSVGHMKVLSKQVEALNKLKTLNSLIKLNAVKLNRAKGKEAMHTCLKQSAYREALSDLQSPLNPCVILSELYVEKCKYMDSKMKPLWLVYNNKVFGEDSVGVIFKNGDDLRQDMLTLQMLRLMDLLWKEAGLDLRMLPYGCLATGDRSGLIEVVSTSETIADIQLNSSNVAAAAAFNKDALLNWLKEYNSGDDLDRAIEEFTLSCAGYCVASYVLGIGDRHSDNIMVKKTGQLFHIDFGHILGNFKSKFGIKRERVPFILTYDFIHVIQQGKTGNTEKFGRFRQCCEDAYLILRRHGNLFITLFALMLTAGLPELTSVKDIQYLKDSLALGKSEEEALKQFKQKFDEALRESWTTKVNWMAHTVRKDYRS
Chain of MAP/microtubule affinity-regulating kinase 4 (Homo sapiens) (Q96L34 whole entry, the tested form may be a part, canonical isoform): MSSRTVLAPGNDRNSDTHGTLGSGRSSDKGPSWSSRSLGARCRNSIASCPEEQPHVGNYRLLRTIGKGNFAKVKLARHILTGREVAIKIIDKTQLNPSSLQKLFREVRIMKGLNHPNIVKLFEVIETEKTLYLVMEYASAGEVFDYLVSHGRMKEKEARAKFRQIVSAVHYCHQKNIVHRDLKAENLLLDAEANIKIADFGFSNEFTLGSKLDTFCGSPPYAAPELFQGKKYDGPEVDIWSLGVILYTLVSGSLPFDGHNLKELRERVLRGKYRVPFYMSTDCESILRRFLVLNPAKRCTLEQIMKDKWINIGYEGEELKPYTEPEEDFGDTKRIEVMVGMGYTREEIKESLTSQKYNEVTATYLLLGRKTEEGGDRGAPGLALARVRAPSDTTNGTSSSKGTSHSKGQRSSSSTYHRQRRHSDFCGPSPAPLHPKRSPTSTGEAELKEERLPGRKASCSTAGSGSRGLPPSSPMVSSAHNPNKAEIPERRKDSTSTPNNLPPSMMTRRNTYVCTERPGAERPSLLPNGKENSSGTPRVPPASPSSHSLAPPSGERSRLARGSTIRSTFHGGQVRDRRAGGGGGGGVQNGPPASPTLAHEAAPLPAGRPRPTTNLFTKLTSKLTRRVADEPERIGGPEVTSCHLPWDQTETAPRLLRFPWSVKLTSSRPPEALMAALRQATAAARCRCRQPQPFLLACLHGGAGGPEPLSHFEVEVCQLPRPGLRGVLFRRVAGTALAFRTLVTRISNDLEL
Chain of Voltage-gated inwardly rectifying potassium channel KCNH2 (Q12809 whole entry, the tested form may be a part, canonical isoform): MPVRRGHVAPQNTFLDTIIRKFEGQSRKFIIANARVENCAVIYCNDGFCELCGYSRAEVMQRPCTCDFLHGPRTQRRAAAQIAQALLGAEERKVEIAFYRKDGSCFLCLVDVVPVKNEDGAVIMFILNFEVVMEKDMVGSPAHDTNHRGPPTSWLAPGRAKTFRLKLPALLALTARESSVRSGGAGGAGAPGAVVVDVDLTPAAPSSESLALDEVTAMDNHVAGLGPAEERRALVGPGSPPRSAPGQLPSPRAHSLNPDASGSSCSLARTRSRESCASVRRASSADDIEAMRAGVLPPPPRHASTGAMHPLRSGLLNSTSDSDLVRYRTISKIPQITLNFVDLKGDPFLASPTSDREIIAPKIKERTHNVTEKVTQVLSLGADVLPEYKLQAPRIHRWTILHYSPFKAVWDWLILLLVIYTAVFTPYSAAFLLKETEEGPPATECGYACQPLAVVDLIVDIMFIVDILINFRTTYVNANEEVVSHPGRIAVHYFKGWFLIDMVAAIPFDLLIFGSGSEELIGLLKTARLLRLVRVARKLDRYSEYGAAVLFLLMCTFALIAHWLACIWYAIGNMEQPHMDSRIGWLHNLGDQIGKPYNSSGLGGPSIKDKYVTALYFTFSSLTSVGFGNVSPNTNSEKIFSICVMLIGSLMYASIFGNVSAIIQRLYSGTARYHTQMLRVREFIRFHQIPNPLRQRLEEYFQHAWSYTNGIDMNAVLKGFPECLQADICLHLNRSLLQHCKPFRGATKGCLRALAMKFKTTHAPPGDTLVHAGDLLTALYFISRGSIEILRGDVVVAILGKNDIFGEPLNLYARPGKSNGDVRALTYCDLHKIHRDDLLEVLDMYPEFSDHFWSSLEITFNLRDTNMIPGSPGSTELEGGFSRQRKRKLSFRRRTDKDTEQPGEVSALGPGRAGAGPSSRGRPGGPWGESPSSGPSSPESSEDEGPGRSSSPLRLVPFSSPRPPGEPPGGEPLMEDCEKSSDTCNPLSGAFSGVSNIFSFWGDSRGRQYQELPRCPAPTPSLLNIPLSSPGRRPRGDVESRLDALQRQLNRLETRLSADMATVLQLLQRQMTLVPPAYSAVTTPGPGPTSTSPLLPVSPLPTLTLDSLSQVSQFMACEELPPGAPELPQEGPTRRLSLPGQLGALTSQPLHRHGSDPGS
Chain of Choline/ethanolamine kinase (Q9Y259 whole entry, the tested form may be a part): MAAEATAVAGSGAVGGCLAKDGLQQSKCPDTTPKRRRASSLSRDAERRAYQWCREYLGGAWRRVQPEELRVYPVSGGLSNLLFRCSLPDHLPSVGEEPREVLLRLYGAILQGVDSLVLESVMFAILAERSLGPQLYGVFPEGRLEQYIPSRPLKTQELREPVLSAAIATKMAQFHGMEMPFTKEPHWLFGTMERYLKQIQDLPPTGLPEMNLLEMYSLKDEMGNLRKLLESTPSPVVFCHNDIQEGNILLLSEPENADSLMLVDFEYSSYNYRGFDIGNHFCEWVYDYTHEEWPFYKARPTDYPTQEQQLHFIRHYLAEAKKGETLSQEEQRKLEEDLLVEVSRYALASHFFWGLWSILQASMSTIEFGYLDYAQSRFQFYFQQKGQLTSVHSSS
Chain of Cytochrome P450 2D6 (P10635 whole entry, canonical isoform): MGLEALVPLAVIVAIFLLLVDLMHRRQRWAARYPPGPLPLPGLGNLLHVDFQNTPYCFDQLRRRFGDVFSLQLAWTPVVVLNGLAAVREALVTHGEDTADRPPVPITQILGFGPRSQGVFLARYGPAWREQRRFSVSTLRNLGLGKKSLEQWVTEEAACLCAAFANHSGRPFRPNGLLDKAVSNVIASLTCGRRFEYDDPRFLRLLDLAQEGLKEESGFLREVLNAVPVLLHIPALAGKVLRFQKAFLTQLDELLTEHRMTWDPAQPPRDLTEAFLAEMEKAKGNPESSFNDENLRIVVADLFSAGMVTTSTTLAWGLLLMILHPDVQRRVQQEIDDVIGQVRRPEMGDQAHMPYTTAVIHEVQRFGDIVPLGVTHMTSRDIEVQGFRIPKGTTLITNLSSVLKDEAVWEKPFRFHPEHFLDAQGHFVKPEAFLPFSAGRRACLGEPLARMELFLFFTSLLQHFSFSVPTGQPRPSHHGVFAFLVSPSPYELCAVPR

With `O=C(c1cc([C@H]2CCCN2c2cc(F)cc(F)c2)c2oc(N3CCOCC3)cc(=O)c2c1)N1CCOCC1` the solubility [1] was 430 µg/mL (≈ 818 µM), the inhibition (Mus musculus [2]) was “Active” and the Vd [3] was 1 L/kg. It also gave an IC50 [4] of over 50 µM, an AUC [5] of 2.8 µM·h and an IC50 [6] of over 50 µM. For the same molecule, the inhibition in vivo at 50 mg/kg (PC-3 [7]) was 71%, the solubility [8] was 230 µg/mL (≈ 438 µM) and the logD [9] was 2.5. The inhibition [10] was 36%, the IC50 (Sphingosine kinase 1) was 29 µM and the IC50 (Cytochrome P450 2C9) was over 30 µM. It also gave a bioavailability [11] of 26%, a clearance [12] of 60 mL/min/kg and an IC50 [13] of 0.19 µM. The fraction unbound [14] was 0.28, the IC50 (Cytochrome P450 1A2) was over 30 µM and the IC50 [15] was 1.5 µM. The IC50 [16] was over 50 µM, the IC50 (Cytochrome P450 2D6) was over 30 µM and the IC50 [17] was 0.013 µM. For the same molecule, the IC50 [18] was 42 µM, the inhibition [19] was 32% and the IC50 [20] was 0.0071 µM. The hepatocyte CLint [21] was 2.7 to 5 µL/min/1e6 cells, the IC50 [22] was 45 µM and the IC50 [23] was over 50 µM. The IC50 [24] was over 50 µM, the IC50 (Sphingosine kinase 2) was over 50 µM and the Papp A→B [25] was 18 ×10⁻⁶ cm/s. For the same molecule, the IC50 [26] was over 50 µM, the inhibition (Mus musculus [27]) was “Active” and the IC50 (Cytochrome P450 2C19) was over 30 µM. For the same molecule, the clearance [28] was 23 mL/min/kg, the IC50 [29] was 0.0011 µM and the inhibition in vivo at 100 mg/kg (PC-3 [30]) was 83%. For the same molecule, the fraction unbound [31] was 0.17.
